# PMI act satM6P: increases human PMI activity with near-saturating mannose 6-phosphate | P34949 | coupled PMI enzyme assay, resazurin fluorescence, 20 min; active compounds read high; 1 = untreated enzyme, 0 = substrate-free blank | activation factor at 20 µM | 190,000 tested, 0.34% active | AID 1216;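 active = activation factor of 2 or more at 20 µM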
#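 Test system – human PMI in coupled enzyme assay · Timing – 20 min incubation at room temperature · Detection – Diaphorase-driven resazurin-to-resorufin fluorescence, excitation 544, emission 590 nm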
# Rad51 HR inh: blocks human Rad51 in homologous recombination | AID 1385 | inhibition, % at 10 µM | hRad51 DNA strand exchange, fluorescence dequenching | 200,000 tested, 0.085% active;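 active = inhibition above 40% at the single screening dose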;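 note: 0% = DMSO control wells and 100% = blanks with heterologous ssDNA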
# Target sequence (Q06609 whole entry, looked up): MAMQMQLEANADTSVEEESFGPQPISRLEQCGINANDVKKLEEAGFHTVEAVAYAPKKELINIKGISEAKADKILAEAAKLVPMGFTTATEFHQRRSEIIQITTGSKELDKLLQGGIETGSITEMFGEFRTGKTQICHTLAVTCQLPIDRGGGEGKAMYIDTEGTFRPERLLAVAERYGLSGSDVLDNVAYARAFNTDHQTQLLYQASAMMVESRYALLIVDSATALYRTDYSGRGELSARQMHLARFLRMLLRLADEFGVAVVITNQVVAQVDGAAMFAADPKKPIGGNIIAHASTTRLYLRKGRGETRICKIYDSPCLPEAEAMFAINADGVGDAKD
#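 material = hRad51 filaments on single-stranded DNA | reagent = Donor/quencher-labelled 47-bp dsDNA substrate | compound = 10 µM final, single point | schedule = strand-exchange reaction 15 min at room temperature | measured by = fluorescein emission 520 nm, excitation 485 nm | read-out basis = % inhibition versus plate control and blank means | benchmarks = plate controls and plate blanks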
# L major viab: inhibitors of Leishmania major promastigote growth; AID 1063; 200,000 tested, 9% active; inhibition, % at 10 µM; Leishmania major promastigotes, resazurin fluorescence viability; in the data active = inhibition above about 50%;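 note: promastigotes grown with compound for 44 hours at 28 °C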
# WT yeast gro inh: growth inhibition of WT yeast, mitochondrial fusion screen; inhibition, % at 10 µM; 190,000 tested, 2.1% active; mitochondrial fusion phenotypic screen, WT strain; in the data active = inhibition above about 58%; tested in S. cerevisiae
# PMI activator: phosphomannose isomerase (human) activation; P34949; activation factor at 20 µM; 190,000 tested, 0.005% active; AID 1214; purified human PMI, coupled resazurin fluorescence, 20 min; active compounds read high; 1 = vehicle control, 0 substrate-free wells;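 active = activation factor of 2 or more at 20 µM, relative to plate controls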
# Calpain2 inh: blocks pig calpain II enzyme activity. purified calpain II, fluorogenic peptide substrate, 30 min. inhibition, % at 16 µM. 220,000 tested, 0.37% active. AID 1236;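 active = inhibition above about 50%, limit read from the data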
# An asterisk follows results filed as active; nt = no result shown. This is a sample that favours compounds with a hit; in the whole collection about 9.8% have one here.
SMILES,PMI act satM6P,Rad51 HR inh,L major viab,WT yeast gro inh,PMI activator,Calpain2 inh
Clc1ccc(NNc2ccnc3cc(Cl)ccc23)cc1,1.7,-14.9,4.6,-9.3,1.4,30.3
CCCS(=O)(=O)c1nnnn1-c1cccc(OC)c1,0.9,-9.3,100.1*,75.9*,0.9,-14.2
Cc1ccc(S(=O)(=O)N2CCC(C(=O)NCCc3ccccc3)CC2)cc1,1.1,nt,-2.0,16.3,1.1,-22.8
CCCCN=C(NNc1ccc(Br)cc1)C(=O)OCC,1.7,-2.6,31.0,64.4*,1.3,5.4
CCOC(=O)N1CCN(C(=O)C(=O)NN)CC1,0.9,4.2,-3.0,-0.2,0.9,7.2
COC(=O)C1CCN(C(=O)c2cc3c(=O)n4cccc(C)c4nc3n2Cc2ccccc2)CC1,nt,20.1,nt,nt,nt,-146.6
Oc1ccc(/C(Cc2ccccn2)=N\Nc2ccccc2)c(O)c1,2.5*,1.3,18.1,39.9,1.6,-9.7
CCCCC(c1nnnn1CC1CCCO1)N1CCN(c2ccccc2)CC1 (centres undefined),1.2,-7.5,-2.3,-1.5,1.2,0.3
CC(C)Cn1cnc2c(c(-c3ccccc3)c(-c3ccccc3)n2Cc2ccco2)c1=N,1,7.1,100.3*,42.7,1,-0.5
Cc1c(C(=O)NC(=S)Nc2ccccc2N2CCCC2)cccc1[N+](=O)[O-],0.9,8.0,87.2*,2.9,0.7,3.2
Cc1nc2c(c3c1[nH]c1ccccc13)C(=O)CC(C)(C)C2,0.9,1.4,63.6*,7.1,0.8,-30.7
COc1ccccc1N(C)S(=O)(=O)c1ccc(C(=O)Nc2ccc3nc(C)sc3c2)cc1,0.9,5.0,99.7*,24.7,0.8,-9.7
Nc1nc(SCC(=O)Nc2ccc(Cl)cn2)n[nH]1,0.9,-2.0,-2.6,-2.4,1,7.2
O=c1c2c3nc4ccccc4nc3n(Cc3ccccc3)c2ncn1Cc1ccco1,1,1.1,-0.6,-0.6,0.9,-342.8
Cc1ccc(N(C)S(=O)(=O)c2cccc(C(=O)Nc3nc4ccccc4[nH]3)c2)cc1,1.3,15.8,90.0*,29.8,1.1,-13.0
CCOC(=O)c1ccc(NC(=O)Nc2ccc(OC)c(OC)c2)cc1,0.9,1.1,57.7*,5.3,0.9,-7.7
O=C(N=Nc1c(O)[nH]c2ccc(Br)cc12)c1ccccc1-n1cccc1,1,nt,24.3,83.3*,0.9,-163.1
CC(=O)CSc1nnc(C(F)(F)F)n1C,nt,nt,nt,nt,nt,-8.8
O=C(CC1C(=O)CCCC1=O)c1ccccc1,1,-15.1,-4.0,-17.7,1.2,-15.4
CC1CCN(c2[nH]c(=S)c(C#N)c3c2CCCC3)CC1,1.7,-1.7,100.1*,5.0,1.3,-6.8
Cc1cc(N)n2ncc(-c3ccc(F)cc3)c2n1,0.9,-2.7,8.9,9.9,0.9,-61.6
OCCN1CCN(CC(O)COCC2COc3ccccc3O2)CC1 (centres undefined),1.1,7.2,-4.6,-21.3,1.1,-7.0
CC1Oc2ccccc2C=C1/C=N\NC(=O)c1cccnc1 (centres undefined),nt,nt,nt,nt,nt,-117.9
Cc1ccc2ccc(C(Nc3cccc(C(F)(F)F)c3)c3cccnc3)c(O)c2n1 (centres undefined),1,9.1,100.2*,-8.6,0.9,-4.5
Cc1ccc(CSc2nc3ccsc3c(=O)n2Cc2ccccn2)cc1,0.9,6.5,67.0*,59.4*,0.9,28.0
SMILES,PMI act satM6P,Rad51 HR inh,L major viab,WT yeast gro inh,PMI activator,Calpain2 inh
C/C(=N\NC(N)=S)C1C2C3CC4C5CC(C42)C1C53 (centres undefined),1,27.1,100.2*,66.2*,1,-21.8
N#Cc1ccccc1S(=O)c1ccccc1C(=O)Nc1ccccc1 (centres undefined),1.1,-2.2,-1.7,-2.9,1.1,-11.4
CNC(=O)c1cc(NC(=O)CCn2nc(-c3ccccc3)c3ccccc3c2=O)ccc1OC,nt,7.9,nt,nt,nt,-19.6
COc1cc2nc(SCc3ccc(F)cc3)n(Cc3cccs3)c(=N)c2cc1OC,0.9,-4.8,11.3,1.1,0.9,-43.7
Cc1ccc(C)c(OCCCCn2cnc3ccccc3c2=O)c1,1,0.7,-0.8,29.2,1,16.6
N#Cc1ccccc1/C=N/Nc1nc(-c2ccccc2)c2cc(Br)ccc2n1,0.9,-1.8,10.5,-7.9,0.9,-83.2
Fc1ccc(-c2csc3[n+]2CCS3)cc1,1.1,-3.1,1.8,69.9*,1.1,-18.7
CCOC(=O)C1(CCOc2ccccc2)CCN(Cc2cccn2-c2ncccn2)CC1,0.8,nt,40.8,8.9,0.8,-15.1
O=C1C2C3C=CC(C3)C2C(=O)N1c1ccc(N2CCN(c3ccccn3)CC2)c([N+](=O)[O-])c1 (centres undefined),1,-3.2,75.8*,-4.5,1,16.0
O=C(O)c1ccccc1NC(=O)N1CCOCC1,1,nt,-0.3,3.3,1.1,-45.7
O=C(Nc1ccc(N2CCCCC2)cc1)c1ccc(F)cc1F,nt,-3.8,nt,nt,nt,-18.2
CCOC(=O)N1CCN(CC(=O)Nc2sccc2C#N)CC1,1.1,1.3,8.5,-7.3,1.1,82.4*
CC1=CC(C)(C)N(S(=O)(=O)c2ccc(C)cc2)c2cc(C)ccc21,1.1,nt,98.8*,75.6*,1.1,1.4
O=C(CN1CCOCC1)N/N=C/c1cc2ccccc2nc1Cl,0.8,-3.9,-2.5,-7.6,0.9,11.7
O=C(COc1ccccc1)NC1CCN(Cc2ccccc2)CC1,0.9,-9.4,86.0*,-11.9,0.9,-15.0
COc1ccc(C)cc1N(C(=O)c1ccccc1)c1nc2ccccc2s1,0.9,-5.3,21.1,28.9,0.8,27.0
COc1ccc(S(=O)(=O)NCC(c2cccnc2)N2CCN(c3ccc(F)cc3)CC2)cc1C (centres undefined),1.2,9.8,96.4*,6.9,1.1,3.5
CCCCN(CC)Cc1ccc(CNC(=O)Nc2ccccc2)o1,1,1.4,30.9,-3.0,1,5.3
Cc1ccc(CCNC(=O)c2ccc(CS(=O)(=O)Cc3ccccc3F)o2)cc1,1,-3.1,74.8*,-14.7,1,-15.8
COc1ccccc1NC(=O)Cn1c(=O)n(-c2ccccc2)c(=O)c2oc3ccccc3c21,1,nt,-3.3,-11.7,0.9,10.5
O=C(c1ccccc1)c1ccccc1C(=O)N1CCN(C(=O)c2ccccc2)CC1,1,7.5,-0.4,-3.4,1,-16.0
Cc1nn2c(CN(C(=O)COc3ccccc3)c3ccccc3)nnc2c2ccccc12,1,8.0,80.6*,-9.5,0.8,18.7
CCCC(c1nnnn1Cc1cccs1)N1CCN(c2nc3ccccc3s2)CC1 (centres undefined),1,5.1,97.2*,33.7,0.9,7.7
Cc1ccc2nc(SC(C(=O)c3ccccc3)c3ccccc3)nc(C)c2c1 (centres undefined),1,-2.2,91.6*,-7.7,1,36.1
CC(C)CNC(=S)NC1CC2CCCC(C1)N2Cc1ccco1 (centres undefined),1.1,-0.7,62.2*,34.1,1,21.1

# Bioassay records as filed in PubChem.
